Laboratory results as given in ChEMBL document CHEMBL5653631, “A Potent and Selective ULK1 Inhibitor Suppresses Autophagy and Sensitizes Cancer Cells to Nutrient Stress” (iScience, 2018).
Values belong to the compound of their own block, whether it stands above or below them.

How the values were obtained:
[1] = molecular target: T1, Dual specificity tyrosine-phosphorylation-regulated kinase 3 (Homo sapiens) (UniProt O43781); experiment: Inhibition of human recombinant DYRK3 at 500 nM in presence of ATP by radiometric assay relative to control
T1 sequence (whole entry): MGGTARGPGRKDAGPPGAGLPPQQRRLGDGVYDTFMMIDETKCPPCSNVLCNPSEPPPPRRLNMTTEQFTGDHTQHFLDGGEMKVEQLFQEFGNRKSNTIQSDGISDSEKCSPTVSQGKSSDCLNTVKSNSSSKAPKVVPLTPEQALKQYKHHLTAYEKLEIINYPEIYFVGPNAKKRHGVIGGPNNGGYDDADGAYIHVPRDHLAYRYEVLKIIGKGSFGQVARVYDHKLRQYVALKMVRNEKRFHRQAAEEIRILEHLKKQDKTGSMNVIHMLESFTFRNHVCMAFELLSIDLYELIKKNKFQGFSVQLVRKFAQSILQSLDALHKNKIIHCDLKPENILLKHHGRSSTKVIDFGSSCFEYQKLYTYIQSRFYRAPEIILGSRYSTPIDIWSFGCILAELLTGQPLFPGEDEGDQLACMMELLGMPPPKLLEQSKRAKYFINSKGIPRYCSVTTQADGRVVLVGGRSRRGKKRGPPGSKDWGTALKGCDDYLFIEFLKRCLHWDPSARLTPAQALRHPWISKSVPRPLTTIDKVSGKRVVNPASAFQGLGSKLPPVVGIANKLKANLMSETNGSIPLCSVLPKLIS

[2] = molecular target: T2, Mitogen-activated protein kinase kinase kinase 3 (Homo sapiens) (UniProt Q99759); experiment: Inhibition of human recombinant MAP3K3 at 500 nM related to control ULK1
T2 sequence (whole entry): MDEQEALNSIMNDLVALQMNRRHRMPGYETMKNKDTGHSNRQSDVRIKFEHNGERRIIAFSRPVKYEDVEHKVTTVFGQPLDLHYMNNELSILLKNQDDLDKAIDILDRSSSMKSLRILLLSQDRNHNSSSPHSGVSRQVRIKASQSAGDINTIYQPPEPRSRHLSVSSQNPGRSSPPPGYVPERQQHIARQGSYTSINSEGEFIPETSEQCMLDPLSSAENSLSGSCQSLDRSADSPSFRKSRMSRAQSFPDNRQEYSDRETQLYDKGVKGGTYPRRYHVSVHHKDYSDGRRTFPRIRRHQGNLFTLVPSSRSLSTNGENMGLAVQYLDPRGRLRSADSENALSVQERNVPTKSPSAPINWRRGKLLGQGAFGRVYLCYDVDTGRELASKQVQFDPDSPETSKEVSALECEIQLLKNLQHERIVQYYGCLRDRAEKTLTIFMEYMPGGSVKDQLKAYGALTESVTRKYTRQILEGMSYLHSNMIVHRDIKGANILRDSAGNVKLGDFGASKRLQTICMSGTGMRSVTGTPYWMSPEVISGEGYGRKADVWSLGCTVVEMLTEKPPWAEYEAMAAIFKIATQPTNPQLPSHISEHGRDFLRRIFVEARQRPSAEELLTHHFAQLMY

[3] = molecular target: Serine/threonine-protein kinase ATR (Homo sapiens) (UniProt Q13535); experiment: Inhibition of human recombinant ATR at 40 nM related to control ULK1
Procedure, shortened: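 Radiometric activity assays in a panel of 327 human recombinant kinases, each run in duplicate at one inhibitor concentration. Activity remaining is expressed as percent of vehicle control, and percent inhibition is calculated as 100% minus percent activity remaining.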

[4] = molecular target: Tyrosine-protein kinase CSK (Homo sapiens) (UniProt P41240); experiment: Inhibition of human recombinant CSK at 40 nM related to control ULK1
[5] = molecular target: T3, Mitogen-activated protein kinase kinase kinase 5 (Homo sapiens) (UniProt Q99683); experiment: Inhibition of human recombinant MAP3K5 at 40 nM related to control ULK1
T3 sequence (whole entry): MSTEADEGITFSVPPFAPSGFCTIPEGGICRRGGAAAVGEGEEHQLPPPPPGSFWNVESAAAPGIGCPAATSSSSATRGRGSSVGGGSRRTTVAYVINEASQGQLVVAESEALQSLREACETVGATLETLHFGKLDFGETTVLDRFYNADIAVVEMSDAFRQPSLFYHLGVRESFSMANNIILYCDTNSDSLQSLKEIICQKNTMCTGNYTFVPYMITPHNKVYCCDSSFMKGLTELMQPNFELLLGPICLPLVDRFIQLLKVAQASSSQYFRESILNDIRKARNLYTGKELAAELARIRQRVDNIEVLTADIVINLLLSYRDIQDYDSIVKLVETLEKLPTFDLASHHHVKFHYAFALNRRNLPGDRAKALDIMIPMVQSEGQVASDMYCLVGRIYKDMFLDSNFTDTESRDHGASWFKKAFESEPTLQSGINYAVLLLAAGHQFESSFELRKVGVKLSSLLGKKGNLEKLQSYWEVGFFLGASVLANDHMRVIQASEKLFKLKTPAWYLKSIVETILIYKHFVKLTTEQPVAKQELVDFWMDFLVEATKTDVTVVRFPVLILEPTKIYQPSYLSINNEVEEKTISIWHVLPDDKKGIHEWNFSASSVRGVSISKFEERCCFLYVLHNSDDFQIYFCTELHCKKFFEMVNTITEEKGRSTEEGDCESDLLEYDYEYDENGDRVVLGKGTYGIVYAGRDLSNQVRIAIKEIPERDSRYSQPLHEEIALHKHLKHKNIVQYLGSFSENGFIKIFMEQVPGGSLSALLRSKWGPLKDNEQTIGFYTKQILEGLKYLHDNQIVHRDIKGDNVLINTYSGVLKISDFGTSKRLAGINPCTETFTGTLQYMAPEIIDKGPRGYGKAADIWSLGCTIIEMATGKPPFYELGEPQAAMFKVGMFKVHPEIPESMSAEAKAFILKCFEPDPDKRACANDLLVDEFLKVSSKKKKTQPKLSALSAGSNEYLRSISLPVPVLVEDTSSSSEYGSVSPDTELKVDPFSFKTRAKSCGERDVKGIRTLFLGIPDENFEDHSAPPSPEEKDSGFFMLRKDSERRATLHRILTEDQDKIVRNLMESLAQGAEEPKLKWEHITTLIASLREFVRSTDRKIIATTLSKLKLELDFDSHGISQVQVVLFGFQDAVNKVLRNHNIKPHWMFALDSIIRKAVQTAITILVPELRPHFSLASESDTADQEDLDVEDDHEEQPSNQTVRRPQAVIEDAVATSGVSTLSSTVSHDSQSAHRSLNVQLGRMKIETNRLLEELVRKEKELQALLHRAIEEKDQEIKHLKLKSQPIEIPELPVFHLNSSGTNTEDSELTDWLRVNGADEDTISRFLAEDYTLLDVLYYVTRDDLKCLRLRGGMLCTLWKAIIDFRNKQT

[6] = molecular target: Interleukin-1 receptor-associated kinase 1 (Homo sapiens) (UniProt P51617); experiment: Inhibition of human recombinant IRAK1 at 15 nM in presence of ATP by radiometric assay relative to control
Chain of Interleukin-1 receptor-associated kinase 1 (Homo sapiens) (P51617 whole entry, looked up): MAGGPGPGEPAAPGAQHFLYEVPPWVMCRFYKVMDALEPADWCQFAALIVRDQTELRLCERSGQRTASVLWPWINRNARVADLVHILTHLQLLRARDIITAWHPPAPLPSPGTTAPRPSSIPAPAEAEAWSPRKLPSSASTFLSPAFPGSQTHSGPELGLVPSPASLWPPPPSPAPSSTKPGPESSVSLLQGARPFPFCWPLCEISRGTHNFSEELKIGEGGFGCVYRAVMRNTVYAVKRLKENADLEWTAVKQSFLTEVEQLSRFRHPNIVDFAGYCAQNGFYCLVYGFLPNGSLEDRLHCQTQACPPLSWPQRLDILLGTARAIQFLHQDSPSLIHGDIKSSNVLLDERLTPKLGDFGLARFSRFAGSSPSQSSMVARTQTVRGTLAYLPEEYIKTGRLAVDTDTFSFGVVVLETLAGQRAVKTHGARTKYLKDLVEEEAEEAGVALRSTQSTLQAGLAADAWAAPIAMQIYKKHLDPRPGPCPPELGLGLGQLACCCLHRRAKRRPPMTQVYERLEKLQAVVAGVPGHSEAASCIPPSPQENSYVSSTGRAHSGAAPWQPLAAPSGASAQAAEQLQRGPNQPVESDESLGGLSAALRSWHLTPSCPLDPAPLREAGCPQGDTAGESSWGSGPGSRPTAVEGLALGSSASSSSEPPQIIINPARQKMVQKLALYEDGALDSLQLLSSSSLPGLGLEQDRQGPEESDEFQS

Chain of Tyrosine-protein kinase CSK (Homo sapiens) (P41240 2-450 limits assumed): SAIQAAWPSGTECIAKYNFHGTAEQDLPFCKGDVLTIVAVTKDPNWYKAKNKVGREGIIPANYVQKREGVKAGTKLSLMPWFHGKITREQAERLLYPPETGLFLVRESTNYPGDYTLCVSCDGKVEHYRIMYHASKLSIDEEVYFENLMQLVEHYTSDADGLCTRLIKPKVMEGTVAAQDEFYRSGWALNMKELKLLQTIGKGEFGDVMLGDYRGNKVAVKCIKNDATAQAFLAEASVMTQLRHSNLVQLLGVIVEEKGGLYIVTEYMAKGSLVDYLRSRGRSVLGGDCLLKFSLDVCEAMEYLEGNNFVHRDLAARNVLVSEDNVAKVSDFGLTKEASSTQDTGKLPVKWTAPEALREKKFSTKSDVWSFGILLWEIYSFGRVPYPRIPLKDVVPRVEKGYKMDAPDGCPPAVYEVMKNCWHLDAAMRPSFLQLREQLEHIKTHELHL
Chain of Serine/threonine-protein kinase ATR (Homo sapiens) (Q13535 whole entry, looked up): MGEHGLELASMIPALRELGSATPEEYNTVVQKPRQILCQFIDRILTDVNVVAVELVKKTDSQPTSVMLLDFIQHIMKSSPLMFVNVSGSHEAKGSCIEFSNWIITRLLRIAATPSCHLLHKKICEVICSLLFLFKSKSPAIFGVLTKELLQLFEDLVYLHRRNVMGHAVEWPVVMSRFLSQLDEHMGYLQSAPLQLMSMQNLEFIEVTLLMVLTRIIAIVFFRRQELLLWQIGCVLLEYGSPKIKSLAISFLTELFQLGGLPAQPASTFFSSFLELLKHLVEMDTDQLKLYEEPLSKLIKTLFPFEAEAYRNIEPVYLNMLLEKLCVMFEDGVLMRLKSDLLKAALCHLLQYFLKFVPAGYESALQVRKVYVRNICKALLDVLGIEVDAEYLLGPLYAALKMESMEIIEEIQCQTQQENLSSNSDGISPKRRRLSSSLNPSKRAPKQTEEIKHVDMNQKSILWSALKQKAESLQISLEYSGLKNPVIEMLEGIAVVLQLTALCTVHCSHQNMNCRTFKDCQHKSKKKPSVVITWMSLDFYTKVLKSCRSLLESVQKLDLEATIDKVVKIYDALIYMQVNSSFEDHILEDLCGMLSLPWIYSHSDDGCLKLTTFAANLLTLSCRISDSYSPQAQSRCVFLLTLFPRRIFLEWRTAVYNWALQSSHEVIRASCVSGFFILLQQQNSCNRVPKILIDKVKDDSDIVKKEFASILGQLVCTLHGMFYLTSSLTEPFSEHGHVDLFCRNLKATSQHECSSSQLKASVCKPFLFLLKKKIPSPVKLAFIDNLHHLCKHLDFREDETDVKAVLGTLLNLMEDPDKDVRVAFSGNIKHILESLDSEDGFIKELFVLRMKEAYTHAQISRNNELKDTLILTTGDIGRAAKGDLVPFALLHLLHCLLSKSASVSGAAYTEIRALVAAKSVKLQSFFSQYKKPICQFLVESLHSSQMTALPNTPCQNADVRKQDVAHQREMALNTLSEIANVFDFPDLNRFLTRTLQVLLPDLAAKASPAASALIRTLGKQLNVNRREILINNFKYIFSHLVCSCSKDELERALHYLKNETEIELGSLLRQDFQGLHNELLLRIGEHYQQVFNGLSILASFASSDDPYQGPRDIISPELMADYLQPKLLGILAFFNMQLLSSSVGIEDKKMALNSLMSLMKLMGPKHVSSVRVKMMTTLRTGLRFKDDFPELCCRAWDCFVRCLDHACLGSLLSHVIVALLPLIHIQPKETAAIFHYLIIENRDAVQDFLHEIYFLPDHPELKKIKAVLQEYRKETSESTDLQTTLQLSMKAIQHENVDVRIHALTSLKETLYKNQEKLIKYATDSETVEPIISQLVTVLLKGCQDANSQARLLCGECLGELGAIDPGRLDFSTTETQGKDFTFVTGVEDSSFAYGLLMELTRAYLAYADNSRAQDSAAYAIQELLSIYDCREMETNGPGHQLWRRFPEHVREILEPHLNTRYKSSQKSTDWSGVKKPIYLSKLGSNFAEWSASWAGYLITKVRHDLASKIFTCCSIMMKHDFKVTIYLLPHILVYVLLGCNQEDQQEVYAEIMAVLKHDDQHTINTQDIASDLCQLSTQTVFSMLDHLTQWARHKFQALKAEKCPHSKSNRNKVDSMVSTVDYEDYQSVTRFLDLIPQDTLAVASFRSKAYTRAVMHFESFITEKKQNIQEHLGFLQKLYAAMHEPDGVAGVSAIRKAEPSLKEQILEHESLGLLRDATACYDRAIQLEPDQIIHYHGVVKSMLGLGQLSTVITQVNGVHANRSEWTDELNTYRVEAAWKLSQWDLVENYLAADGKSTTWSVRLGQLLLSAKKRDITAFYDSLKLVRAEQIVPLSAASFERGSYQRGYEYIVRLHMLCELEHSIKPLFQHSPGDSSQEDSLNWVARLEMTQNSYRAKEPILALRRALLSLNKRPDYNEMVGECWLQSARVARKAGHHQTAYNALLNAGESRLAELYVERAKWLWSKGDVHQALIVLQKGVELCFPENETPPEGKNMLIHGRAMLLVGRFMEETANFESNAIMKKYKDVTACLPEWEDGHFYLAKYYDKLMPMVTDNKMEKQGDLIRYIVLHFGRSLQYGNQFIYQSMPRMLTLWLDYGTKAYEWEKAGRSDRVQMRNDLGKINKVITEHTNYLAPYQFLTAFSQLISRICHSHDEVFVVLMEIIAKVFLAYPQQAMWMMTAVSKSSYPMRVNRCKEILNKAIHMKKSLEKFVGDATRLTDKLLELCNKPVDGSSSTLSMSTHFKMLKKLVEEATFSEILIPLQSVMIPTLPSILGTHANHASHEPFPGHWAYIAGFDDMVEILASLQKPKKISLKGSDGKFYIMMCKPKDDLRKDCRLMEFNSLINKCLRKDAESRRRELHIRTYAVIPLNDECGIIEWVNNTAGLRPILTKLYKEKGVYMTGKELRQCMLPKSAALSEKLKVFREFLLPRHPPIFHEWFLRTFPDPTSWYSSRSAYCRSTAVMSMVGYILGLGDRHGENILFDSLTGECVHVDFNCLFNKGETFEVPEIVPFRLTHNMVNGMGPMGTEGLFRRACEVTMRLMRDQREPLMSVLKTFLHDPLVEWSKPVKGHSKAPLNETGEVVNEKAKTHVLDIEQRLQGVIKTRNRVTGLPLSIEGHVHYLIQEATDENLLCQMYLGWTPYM

- inhibition [1]: 0%
- fold change (FC) [2]: 0
Structure (SMILES): CNC(=O)c1ccccc1Oc1nc(Nc2cc(OC)c(OC)c(OC)c2)ncc1Br

- fold change (FC) [3]: 0
- fold change (FC) [4]: 0
- fold change (FC) [5]: 0
Structure (SMILES): O=C(N[C@@H](C1CC1)C(F)(F)F)c1cc(-c2cnn3cc(-c4ccc(F)cc4)cnc23)cs1

- inhibition [6]: 36%
Structure (SMILES): CC(C)[C@H](NC(=O)c1cc(-c2cnn3cc(-c4ccc(OCCN5CCCCC5)cc4)cnc23)cs1)C(F)(F)F
